Assay results from different studies.
Lines come from different studies, so protocols differ.
Target: Tyrosine-protein kinase receptor UFO (AXL, Homo sapiens, UniProt P30530)
Sequence (P30530 1-894, as in one of the studies): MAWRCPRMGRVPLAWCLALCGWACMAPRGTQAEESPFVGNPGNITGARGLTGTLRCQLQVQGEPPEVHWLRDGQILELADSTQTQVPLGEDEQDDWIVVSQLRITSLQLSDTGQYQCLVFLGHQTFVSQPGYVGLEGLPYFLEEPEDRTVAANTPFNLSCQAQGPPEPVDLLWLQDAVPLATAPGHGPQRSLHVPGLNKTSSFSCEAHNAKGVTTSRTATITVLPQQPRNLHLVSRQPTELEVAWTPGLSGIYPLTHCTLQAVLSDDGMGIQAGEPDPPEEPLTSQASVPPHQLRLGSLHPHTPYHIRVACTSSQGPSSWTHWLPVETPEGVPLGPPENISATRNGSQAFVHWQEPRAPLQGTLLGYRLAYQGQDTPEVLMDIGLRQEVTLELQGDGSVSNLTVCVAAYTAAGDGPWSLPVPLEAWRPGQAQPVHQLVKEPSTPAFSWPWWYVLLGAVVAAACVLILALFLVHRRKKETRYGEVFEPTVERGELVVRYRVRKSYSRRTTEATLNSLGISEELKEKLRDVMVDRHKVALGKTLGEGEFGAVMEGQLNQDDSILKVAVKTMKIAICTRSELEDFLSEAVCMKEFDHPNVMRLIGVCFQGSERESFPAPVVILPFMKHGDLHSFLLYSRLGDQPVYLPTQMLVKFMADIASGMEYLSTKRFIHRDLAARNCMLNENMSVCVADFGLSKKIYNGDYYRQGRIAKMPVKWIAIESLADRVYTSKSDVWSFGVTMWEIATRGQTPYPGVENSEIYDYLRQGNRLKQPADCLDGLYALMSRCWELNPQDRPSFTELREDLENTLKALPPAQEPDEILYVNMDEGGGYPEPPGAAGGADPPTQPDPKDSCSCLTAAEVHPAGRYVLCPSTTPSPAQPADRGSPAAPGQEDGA

Compound	effect on	action	method	concentration	endpoint	value
CC/C(=N\NC(=O)NCc1cccc(O)c1)c1ccc(O)c(C)c1O	enzyme activity	inhibitor	–	0.1 µM	inhibition	1.3%
CCN(CC)CCNC(=O)c1c(C)[nH]c(/C=C2\C(=O)Nc3ccc(F)cc32)c1C	enzyme activity	inhibitor	–	0.1 µM	remaining activity	41%
CC(C)(C)c1nc(-c2cccc(NS(=O)(=O)c3c(F)cccc3F)c2F)c(-c2ccnc(N)n2)s1	enzyme activity	inhibitor	radiometric	1 µM	remaining activity	75%
CNCc1ccc(-c2cc(-c3nc(-c4ccc(S(=O)(=O)C(C)C)cc4)cnc3N)on2)cc1	enzyme activity	inhibitor	–	0.4 µM	inhibition	27%
Cc1cc(NC(=O)c2cccc3cc(-c4cccc5[nH]nc(N)c45)ccc23)ccc1F	enzyme activity	inhibitor	–	0.1 µM	activity vs control	113%
CN1CC(Oc2cnc(C#N)cc2-c2ccn3nc(NC(=O)C4CC4)cc3c2)C1	enzyme activity	inhibitor	–	1 µM	inhibition	-5%
O=c1c2ccccc2[nH]c(=S)n1CCN1CCC(=C(c2ccc(F)cc2)c2ccc(F)cc2)CC1	enzyme activity	inhibitor	–	0.5 µM	remaining activity	91.7%
Cc1ccc(NC(=O)c2ccc(C)c(C(F)(F)F)c2)cc1C#Cc1nn(C2CCC(O)CC2)c2ncnc(N)c12 (centres unmarked)	cell-free assay	–	–	10 µM	remaining signal	56%
Cc1c(C(=O)O)cc(-c2ccc(C3CCNCC3)cc2)c2ccc(-c3ccc(C(F)(F)F)cc3)cc12	binding	–	competition with immobilised ligand	1 µM	remaining binding	100%
CCCOc1ccc(OC)c(F)c1C(=O)c1ccc(C(=O)N[C@@H]2CNC[C@H]2NC(=O)c2ccc3[nH]ncc3c2)cc1	enzyme activity	inhibitor	–	10 µM	remaining activity	23%
Cc1[nH]c(/C=C2\C(=O)Nc3ccc(F)cc32)c(C)c1C(=O)N[C@H]1CCN(C(=O)N(C)C)C1	enzyme activity	inhibitor	–	0.1 µM	remaining activity	89%
COc1cc2ncnc(Nc3ccc(Oc4ccccc4)cc3C)c2cc1OC	enzyme activity	inhibitor	–	1 µM	inhibition	8%
O=C1Nc2ccc(Cl)cc2C1=Cc1cc(Cl)c(O)c(Cl)c1	cell-free assay	–	–	0.5 µM	remaining signal	106%
CN([C@@H]1CCc2c(CC(=O)O)c3ccccc3n2C1)S(=O)(=O)c1ccc(F)cc1	cell-free assay	–	competition with immobilised ligand	1 µM	remaining binding	100%
CCN(CC)CCNC(=O)c1c(C)[nH]c(/C=C2\C(=O)Nc3ccc(F)cc32)c1C	enzyme activity	inhibitor	–	0.3 µM	inhibition	75%
CC1=C(C#N)[C@@H](c2ccc3[nH]nc(C)c3c2)C(C#N)=C(c2ccc(Cl)cc2)N1	cell-free assay	–	competition with immobilised ligand	1 µM	remaining binding	100%

Compound	effect on	action	method	concentration	endpoint	value
CCCS(=O)(=O)Nc1ccc(F)c(C(=O)c2c[nH]c3ncc(-c4ccc(Cl)cc4)cc23)c1F	enzyme activity	inhibitor	–	1 µM	inhibition	< 10%
O=C(Nc1cccnn1)N1CCC(=Cc2cccc(Oc3ccc(C(F)(F)F)cn3)c2)CC1	cell-free assay	–	competition with immobilised ligand	1 µM	remaining binding	100%
O=C(O)c1ccc2c3c1cccc3c(=O)n1c3ccccc3nc21	enzyme activity	inhibitor	–	0.5 µM	remaining activity	94.3%
Cc1nc(Cc2cccc(C(F)(F)F)c2)sc1-c1ccc(C(N)=O)nc1	binding	–	competition with immobilised ligand	1 µM	remaining binding	100%
O=C(Nc1cnn(-c2csc(C(=O)NC3COC3)c2)c1)Nc1c(F)cccc1Cl	enzyme activity	inhibitor	–	5 µM	remaining activity	73%
CNC(=O)c1cc2c(Oc3ccc(NC(=O)C4(C(=O)Nc5ccc(F)cc5)CC4)cc3)ccnc2cc1OC	enzyme activity	inhibitor	radiometric	1 µM	inhibition	87%
N#CCCc1ccc2c(c1)-c1[nH]c3ccc([N+](=O)[O-])cc3c1CC(=O)N2	cell-free assay	–	–	0.5 µM	remaining signal	95.5%
Cc1cc(C)c(-n2ccn3nc(-c4cccnc4)cc23)cc1NC(=O)c1cc(C#N)cc(S(F)(F)(F)(F)F)c1	cell-free assay	–	competition with immobilised ligand	0.1 µM	remaining binding	80.5%
O=C(Nc1cnn(-c2csc(C(=O)NC3COC3)c2)c1)Nc1ccccc1Cl	enzyme activity	inhibitor	–	5 µM	remaining activity	96.7%
Clc1ccc(Nc2nnc(Cc3ccncc3)c3ccccc23)cc1	cell-free assay	–	–	0.5 µM	remaining signal	98.3%
CNCc1ccccc1-c1csc([C@H](C)Nc2nc(C)nc3cc(OC)c(OC)cc23)c1	cell-free assay	–	competition with immobilised ligand	1 µM	remaining binding	100%
Cc1ccc(Nc2nccc(N(C)c3ccc4c(C)n(C)nc4c3)n2)cc1S(N)(=O)=O	cell-free assay	–	–	0.5 µM	remaining signal	78.1%
COc1cc2nccc(Oc3ccc(NC(=O)c4c5n(n(-c6ccc(F)cc6)c4=O)CCCC5)cc3)c2cc1OC	enzyme activity	inhibitor	–	0.1 µM	inhibition	93%
O=C1NC(=O)c2cc(Nc3ccc(F)cc3)c(Nc3ccc(F)cc3)cc21	cell-free assay	–	–	0.5 µM	remaining signal	104%
O=C(Nc1ccc(Oc2ccc(F)cc2)cc1)N1CCc2ncccc2[C@H]1c1ccc(F)cc1	cell-free assay	–	competition with immobilised ligand	1 µM	remaining binding	77%
CNC(=O)c1cc(Oc2ccc(NC(=O)Nc3ccc(Cl)c(C(F)(F)F)c3)cc2)ccn1	enzyme activity	inhibitor	–	10 µM	inhibition	68%
